# Source: ChEMBL document CHEMBL4251593, “Nontoxic combretafuranone analogues with high in vitro antibacterial activity” (Eur J Med Chem, 2018)
# Calls of active or inactive are those of the source. The rule behind the calls is not given here.
# Tests used:
# [1] = tested on: Candida albicans; assay: Antifungal activity against Candida albicans ATCC 90028 up to 1 mM after 24 to 48 hrs by microdilution assay; type: functional, organism-based
# In short: (§1)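 Fungal microdilution following modified CLSI M27-A3/M38-A2, in RPMI 1640 with L-glutamine and 0.165 M MOPS at pH 7.0, with DMSO no more than 2% final. Compounds were 2-fold serially diluted from 2000 to 0.488 µmol/l. The inoculum was 5×10^3 cfu/ml. Incubation was at 35 °C, read visually at 24/48 h (T. mentagrophytes at 72/120 h). MIC was IC80 for yeasts and IC50 for filamentous fungi, determined twice in duplicate.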
# [2] = tested on: Staphylococcus aureus; assay: Antibacterial activity against Staphylococcus aureus ATCC 6538 after 24 hrs by microdilution assay; type: functional; conditions: ATCC 6538, 24 h
# [3] = tested on: Candida albicans; assay: Antifungal activity against Candida albicans ATCC 44859 up to 1 mM after 24 to 48 hrs by microdilution assay; type: functional, organism-based; in short: as §1
# [4] = tested on: Enterococcus sp.; assay: Antibacterial activity against Enterococcus sp. HK14365/08 clinical isolate after 24 hrs by microdilution assay; type: functional; conditions: HK14365/08, 24 h
# [5] = tested on: Pseudomonas aeruginosa; assay: Antibacterial activity against Pseudomonas aeruginosa ATCC 9027 after 48 hrs by microdilution assay; type: functional; conditions: ATCC 9027, 48 h
# In short: (§2)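 Broth microdilution in Mueller-Hinton medium buffered to pH 7.4 (±0.2), with DMSO as diluent at no more than 2% final. Compounds were tested as 2-fold serial dilutions from 2000 to 0.488 µmol/l. The inoculum was 0.5 McFarland (1.5×10^8 cfu/ml). Plates were held at 37 °C and read visually at 24 and 48 h. MIC was taken as 95% growth inhibition versus control, determined twice in duplicate.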
# [6] = tested on: BJ; assay: Cytotoxicity against human BJ cells assessed as reduction in cell viability after 48 hrs by ATPlite-based luminescent assay
# In short: (§3)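 Cells were grown […] with 10% FBS, glutamax, NEAA and pen/strep at 37 °C, 5% CO2. Media were DMEM for RPE-1, HepG2 and BJ (BJ plus 10 ng/ml bFGF), F-12K for PC3, and IMDM for K562/HL-60. Cells were seeded at 500 per well and dosed from DMSO at 12 concentrations, 40 µM to 1 nM, in triplicate. After 48 h, intracellular ATP was read by luminescence. ED50 was obtained by variable-slope nonlinear regression.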
# [7] = tested on: Candida tropicalis; assay: Antifungal activity against Candida tropicalis 156 clinical isolate up to 1 mM after 24 to 48 hrs by microdilution assay; type: functional, organism-based; in short: as §1
# [8] = tested on: Escherichia coli; assay: Antibacterial activity against Escherichia coli ATCC 8739 after 24 hrs by microdilution assay; type: functional; conditions: ATCC 8739, 24 h; in short: as §2
# [9] = tested on: Trichosporon asahii; assay: Antifungal activity against Trichosporon asahii 1188 clinical isolate up to 1 mM after 24 to 48 hrs by microdilution assay; type: functional, organism-based; in short: as §1
# [10] = tested on: Pichia kudriavzevii; assay: Antifungal activity against Candida krusei E28 clinical isolate up to 1 mM after 24 to 48 hrs by microdilution assay; type: functional, organism-based; in short: as §1
# [11] = tested on: HL-60; assay: Cytotoxicity against human HL60 cells assessed as reduction in cell viability after 48 hrs by ATPlite-based luminescent assay; conditions: HL-60, 48 h; in short: as §3
# [12] = tested on: K562; assay: Induction of apoptosis in human K562 cells assessed as caspase 3/7 activity after 24 hrs by caspase-glo luminescent assay; type: cell-based; conditions: K562, 24 h
# In short: (§4)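 Cells were seeded at 500 per well in their growth media and exposed to 12 concentrations from 40 µM to 1 nM, delivered from DMSO, in triplicate. After 24 h, caspase-3/7 activity was read by Caspase-Glo luminescence. Data were normalized and ED50 was fitted by variable-slope nonlinear regression.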
# [13] = tested on: Trichophyton mentagrophytes; assay: Antifungal activity against Trichophyton mentagrophytes 445 up to 1 mM after 72 to 120 hrs by microdilution assay; type: functional, organism-based; in short: as §1
# [14] = tested on: Klebsiella pneumoniae; assay: Antibacterial activity against Klebsiella pneumoniae HK11750/08 clinical isolate after 48 hrs by microdilution assay; type: functional; conditions: HK11750/08, 48 h
# [15] = tested on: HepG2; assay: Induction of apoptosis in human HepG2 cells assessed as caspase 3/7 activity after 24 hrs by caspase-glo luminescent assay; type: cell-based; conditions: HepG2, 24 h; in short: as §4
# [16] = tested on: Klebsiella pneumoniae; assay: Antibacterial activity against Klebsiella pneumoniae HK11750/08 clinical isolate after 24 hrs by microdilution assay; type: functional; conditions: HK11750/08, 24 h
# [17] = tested on: Klebsiella pneumoniae; assay: Antibacterial activity against Klebsiella pneumoniae HK14368/08 clinical isolate after 24 hrs by microdilution assay; type: functional; conditions: HK14368/08, 24 h
# [18] = tested on: Enterococcus sp.; assay: Antibacterial activity against Enterococcus sp. HK14365/08 clinical isolate after 48 hrs by microdilution assay; type: functional; conditions: HK14365/08, 48 h
# [19] = tested on: K562; assay: Cytotoxicity against human K562 cells assessed as reduction in cell viability after 48 hrs by ATPlite-based luminescent assay; conditions: K562, 48 h; in short: as §3
# [20] = tested on: Candida parapsilosis; assay: Antifungal activity against Candida parapsilosis ATCC 22019 up to 1 mM after 24 to 48 hrs by microdilution assay; type: functional, organism-based; in short: as §1
# [21] = tested on: Nakaseomyces glabratus; assay: Antifungal activity against Candida glabrata 20/I clinical isolate up to 1 mM after 24 to 48 hrs by microdilution assay; type: functional, organism-based; in short: as §1
# [22] = tested on: HepG2; assay: Cytotoxicity against human HepG2 cells assessed as reduction in cell viability after 48 hrs by ATPlite-based luminescent assay; conditions: HepG2, 48 h; in short: as §3
# [23] = tested on: PC-3; assay: Cytotoxicity against human PC3 cells assessed as reduction in cell viability after 48 hrs by ATPlite-based luminescent assay; conditions: PC-3, 48 h; in short: as §3
# [24] = tested on: PC-3; assay: Induction of apoptosis in human PC3 cells assessed as caspase 3/7 activity after 24 hrs by caspase-glo luminescent assay; type: cell-based; conditions: PC-3, 24 h; in short: as §4
# [25] = tested on: Staphylococcus aureus; assay: Antibacterial activity against Staphylococcus aureus ATCC 6538 after 48 hrs by microdilution assay; type: functional; conditions: ATCC 6538, 48 h
# [26] = tested on: Klebsiella pneumoniae; assay: Antibacterial activity against Klebsiella pneumoniae HK14368/08 clinical isolate after 48 hrs by microdilution assay; type: functional; conditions: HK14368/08, 48 h
# [27] = tested on: MCF7; assay: Cytotoxicity against human MCF7 cells assessed as reduction in cell viability after 48 hrs by ATPlite-based luminescent assay; conditions: MCF7, 48 h
# [28] = tested on: TERT-RPE1; assay: Induction of apoptosis in human RPE1 cells assessed as caspase 3/7 activity after 24 hrs by caspase-glo luminescent assay; type: cell-based; conditions: RPE-1, 24 h; in short: as §4
# [29] = tested on: Staphylococcus epidermidis; assay: Antibacterial activity against Staphylococcus epidermidis HK6966/08 clinical isolate after 48 hrs by microdilution assay; type: functional; conditions: HK6966/08, 48 h
# [30] = tested on: Pichia kudriavzevii; assay: Antifungal activity against Candida krusei ATCC 6258 up to 1 mM after 24 to 48 hrs by microdilution assay; type: functional, organism-based; in short: as §1
# [31] = tested on: Escherichia coli; assay: Antibacterial activity against Escherichia coli ATCC 8739 after 48 hrs by microdilution assay; type: functional; conditions: ATCC 8739, 48 h; in short: as §2
# [32] = tested on: Staphylococcus aureus; assay: Antibacterial activity against methicillin-resistant Staphylococcus aureus HK5996/08 clinical isolate after 24 hrs by microdilution assay; type: functional; conditions: HK5996/08, 24 h
# [33] = tested on: Clavispora lusitaniae; assay: Antifungal activity against Candida lusitaniae 2446/I clinical isolate up to 1 mM after 24 to 48 hrs by microdilution assay; type: functional, organism-based; in short: as §1
# [34] = tested on: Aspergillus fumigatus; assay: Antifungal activity against Aspergillus fumigatus 231 up to 1 mM after 24 to 48 hrs by microdilution assay; type: functional, organism-based; in short: as §1
# [35] = tested on: Staphylococcus epidermidis; assay: Antibacterial activity against Staphylococcus epidermidis HK6966/08 clinical isolate after 24 hrs by microdilution assay; type: functional; conditions: HK6966/08, 24 h
# [36] = tested on: TERT-RPE1; assay: Cytotoxicity against human RPE1 cells assessed as reduction in cell viability after 48 hrs by ATPlite-based luminescent assay; conditions: RPE-1, 48 h; in short: as §3
# [37] = tested on: Staphylococcus aureus; assay: Antibacterial activity against methicillin-resistant Staphylococcus aureus HK5996/08 clinical isolate after 48 hrs by microdilution assay; type: functional; conditions: HK5996/08, 48 h
# [38] = tested on: Lichtheimia corymbifera; assay: Antifungal activity against Absidia corymbifera 272 up to 1 mM after 24 to 48 hrs by microdilution assay; type: functional, organism-based; in short: as §1
# [39] = tested on: Pseudomonas aeruginosa; assay: Antibacterial activity against Pseudomonas aeruginosa ATCC 9027 after 24 hrs by microdilution assay; type: functional; conditions: ATCC 9027, 24 h; in short: as §2
# [40] = tested on: HL-60; assay: Induction of apoptosis in human HL60 cells assessed as caspase 3/7 activity after 24 hrs by caspase-glo luminescent assay; type: cell-based; conditions: HL-60, 24 h; in short: as §4
Compound,Activity [1],MIC95 [2] [µM],Activity [3],MIC95 [4] [µM],MIC95 [5] [µM],IC50 [6] [µM],Activity [7],MIC95 [8] [µM],Activity [9],Activity [10],IC50 [11] [µM],IC50 [12] [µM],Activity [13],MIC95 [14] [µM],IC50 [15] [µM],MIC95 [16] [µM],MIC95 [17] [µM],MIC95 [18] [µM],IC50 [19] [µM],Activity [20],also measured
O=C1OCC(c2ccccc2)=C1c1ccc(Br)cc1,inactive,3.9,inactive,> 1000,> 1000,> 40,inactive,> 1000,inactive,inactive,> 40,> 40,inactive,> 1000,> 40,> 1000,> 1000,> 1000,> 40,inactive,Activity [21]: inactive; IC50 [22]: > 40 µM; IC50 [23]: > 40 µM; IC50 [24]: > 40 µM; MIC95 [25]: 15.6 µM; MIC95 [26]: > 1000 µM; IC50 [27]: > 40 µM; IC50 [28]: > 40 µM; MIC95 [29]: 62.5 µM; Activity [30]: inactive; MIC95 [31]: > 1000 µM; MIC95 [32]: 31.2 µM; Activity [33]: inactive; Activity [34]: inactive; MIC95 [35]: 31.2 µM; IC50 [36]: > 40 µM; MIC95 [37]: 62.5 µM; Activity [38]: inactive; MIC95 [39]: > 1000 µM; IC50 [40]: > 40 µM
Cc1ccc(C2=C(c3ccc(Br)cc3)C(=O)OC2CO)cc1 (stereo not given),inactive,15.6,inactive,500,> 500,> 40,inactive,> 500,inactive,inactive,21.3,46.7,inactive,> 500,> 40,> 500,> 500,> 500,31.4,inactive,Activity [21]: inactive; IC50 [22]: > 40 µM; IC50 [23]: > 40 µM; IC50 [24]: > 40 µM; MIC95 [25]: 15.6 µM; MIC95 [26]: > 500 µM; IC50 [27]: > 40 µM; IC50 [28]: > 40 µM; MIC95 [29]: 62.5 µM; Activity [30]: inactive; MIC95 [31]: > 500 µM; MIC95 [32]: 62.5 µM; Activity [33]: inactive; Activity [34]: inactive; MIC95 [35]: 62.5 µM; IC50 [36]: > 40 µM; MIC95 [37]: 62.5 µM; Activity [38]: inactive; MIC95 [39]: > 500 µM; IC50 [40]: > 40 µM
